From ChEMBL document CHEMBL3745670, “Synthesis and biological evaluation of novel lipoamino acid derivatives” (Bioorg Med Chem Lett, 2016)
Values after ≈ are worked out from the molar mass of the structure shown.

What was measured:
[1] = test system: Staphylococcus aureus; test: Antibacterial activity against Staphylococcus aureus MTCC 96 after 24 hrs by well diffusion assay; assay type: functional; conditions: MTCC 96, 24 h
[2] = test system: Candida parapsilosis; test: Inhibition of ergosterol biosynthesis in Candida parapsilosis MTCC 1744 assessed as mean ergosterol content at 2 ug/ml after 20 hrs by spectrophotometric analysis (Rvb=1.62 +/- 0.08 ug/ml); assay type: functional
[3] = test system: Micrococcus luteus; test: Antibacterial activity against Micrococcus luteus MTCC 2470 after 24 hrs by well diffusion assay; assay type: functional; conditions: MTCC 2470, 24 h
[4] = test system: Bacillus subtilis; test: Antibacterial activity against Bacillus subtilis MTCC 121 after 24 hrs by well diffusion assay; assay type: functional; conditions: MTCC 121, 24 h
[5] = test system: Candida albicans; test: Antifungal activity against Candida albicans MTCC 3018 after 24 hrs by well diffusion assay; assay type: functional; conditions: MTCC 3018, 24 h
How it was run: (§1)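 Well diffusion screen against Candida and related fungal strains. Read-out is MIC in µg/mL, with miconazole as the reference drug.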

[6] = test system: Pseudomonas aeruginosa; test: Antibacterial activity against Pseudomonas aeruginosa MTCC 2453 after 24 hrs by well diffusion assay; assay type: functional; conditions: MTCC 2453, 24 h
[7] = test system: Nakaseomyces glabratus; test: Antifungal activity against Candida glabrata MTCC 3019 after 24 hrs by well diffusion assay; assay type: functional; conditions: MTCC 3019, 24 h; how it was run: as §1
[8] = test system: Candida albicans; test: Antifungal activity against Candida albicans MTCC 3017 after 24 hrs by well diffusion assay; assay type: functional; conditions: MTCC 3017, 24 h; how it was run: as §1
[9] = test system: Candida albicans; test: Antifungal activity against Candida albicans MTCC 1637 after 24 hrs by well diffusion assay; assay type: functional; conditions: MTCC 1637, 24 h; how it was run: as §1
[10] = test system: Candida parapsilosis; test: Inhibition of ergosterol biosynthesis in Candida parapsilosis MTCC 1744 assessed as mean ergosterol content at 8 ug/ml after 20 hrs by spectrophotometric analysis (Rvb=1.62 +/- 0.08 ug/ml); assay type: functional
[11] = test system: Candida albicans; test: Antifungal activity against Candida albicans MTCC 183 after 24 hrs by well diffusion assay; assay type: functional; conditions: MTCC 183, 24 h; how it was run: as §1
[12] = test system: [Candida] aaseri; test: Antifungal activity against Candida aaseri MTCC 1962 after 24 hrs by well diffusion assay; assay type: functional; conditions: Yamadazyma aaseri, MTCC 1962, 24 h; how it was run: as §1
[13] = test system: Candida albicans; test: Antifungal activity against Candida albicans MTCC 227 after 24 hrs by well diffusion assay; assay type: functional; conditions: MTCC 227, 24 h; how it was run: as §1
[14] = test system: Staphylococcus aureus; test: Antibacterial activity against Staphylococcus aureus MLS-16 MTCC 2940 after 24 hrs by well diffusion assay; assay type: functional; conditions: MLS-16 MTCC 2940, 24 h
[15] = test system: Pichia sporocuriosa; test: Antifungal activity against Issatchenkia hanoiensis MTCC 4755 after 24 hrs by well diffusion assay; assay type: functional; conditions: MTCC 4755, 24 h; how it was run: as §1
[16] = test system: Escherichia coli; test: Antibacterial activity against Escherichia coli MTCC 739 after 24 hrs by well diffusion assay; assay type: functional; conditions: MTCC 739, 24 h
[17] = test system: Candida parapsilosis; test: Antifungal activity against Candida parapsilosis MTCC 1744 after 24 hrs by well diffusion assay; assay type: functional; conditions: Lodderomyces parapsilosis, MTCC 1744, 24 h; how it was run: as §1
[18] = test system: Candida albicans; test: Antifungal activity against Candida albicans MTCC 4748 after 24 hrs by well diffusion assay; assay type: functional; conditions: MTCC 4748, 24 h; how it was run: as §1
[19] = test system: Candida albicans; test: Antifungal activity against Candida albicans MTCC 3958 after 24 hrs by well diffusion assay; assay type: functional; conditions: MTCC 3958, 24 h; how it was run: as §1
[20] = test system: Candida parapsilosis; test: Inhibition of ergosterol biosynthesis in Candida parapsilosis MTCC 1744 assessed as mean ergosterol content at 16 ug/ml after 20 hrs by spectrophotometric analysis (Rvb=1.62 +/- 0.08 ug/ml); assay type: functional
[21] = test system: Pichia kudriavzevii; test: Antifungal activity against Pichia kudriavzevii MTCC 3020 after 24 hrs by well diffusion assay; assay type: functional; conditions: MTCC 3020, 24 h; how it was run: as §1
[22] = test system: Candida parapsilosis; test: Inhibition of ergosterol biosynthesis in Candida parapsilosis MTCC 1744 assessed as mean ergosterol content at 4 ug/ml after 20 hrs by spectrophotometric analysis (Rvb=1.62 +/- 0.08 ug/ml); assay type: functional
[23] = test system: Candida albicans; test: Antifungal activity against Candida albicans MTCC 854 after 24 hrs by well diffusion assay; assay type: functional; conditions: MTCC 854, 24 h; how it was run: as §1
[24] = test system: Raoultella planticola; test: Antibacterial activity against Klebsiella planticola MTCC 530 after 24 hrs by well diffusion assay; assay type: functional; conditions: MTCC 530, 24 h
[25] = test system: Candida albicans; test: Antifungal activity against Candida albicans MTCC 7315 after 24 hrs by well diffusion assay; assay type: functional; conditions: MTCC 7315, 24 h; how it was run: as §1
[26] = test system: Bacillus subtilis; test: Antibiofilm activity against Bacillus subtilis MTCC 121 after 24 hrs by well diffusion assay by crystal violet staining based method; assay type: functional, organism-based; conditions: MTCC 121, 24 h
How it was run: (§2)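 Biofilm inhibition was tested on the four Gram-positive strains, using crystal violet staining.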

[27] = test system: Bacillus subtilis; test: Bactericidal activity against Bacillus subtilis MTCC 121 after 24 hrs by well diffusion assay; assay type: functional; conditions: MTCC 121, 24 h
How it was run: (§3)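 Minimum bactericidal concentration was determined on four Gram-positive strains, for the compounds active in the preliminary antibacterial screen.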

[28] = test system: Staphylococcus aureus; test: Bactericidal activity against Staphylococcus aureus MLS-16 MTCC 2940 after 24 hrs; assay type: functional; conditions: MLS-16 MTCC 2940, 24 h; how it was run: as §3
[29] = test system: Micrococcus luteus; test: Bactericidal activity against Micrococcus luteus MTCC 2470 after 24 hrs; assay type: functional; conditions: MTCC 2470, 24 h; how it was run: as §3
[30] = test system: Staphylococcus aureus; test: Bactericidal activity against Staphylococcus aureus MTCC 96 after 24 hrs; assay type: functional; conditions: MTCC 96, 24 h; how it was run: as §3
[31] = test system: Micrococcus luteus; test: Antibiofilm activity against Micrococcus luteus MTCC 2470 after 24 hrs by crystal violet staining based method; assay type: functional, organism-based; conditions: MTCC 2470, 24 h; how it was run: as §2
[32] = test system: HepG2; test: Cytotoxicity against human HepG2 cells by MTT assay; assay type: functional, cell-based
[33] = Cytotoxicity against human SKOV3 cells by MTT assay; assay type: functional, cell-based; conditions: SK-OV-3
[34] = Cytotoxicity against human DU145 cells by MTT assay; assay type: functional, cell-based; conditions: DU-145
[35] = test system: MDA-MB-231; test: Cytotoxicity against human MDA-MB-231 cells by MTT assay; assay type: functional, cell-based

Clc1ccc(COC(Cn2ccnc2)c2ccc(Cl)cc2Cl)c(Cl)c1 (configuration not stated) [MICONAZOLE]
MIC [1]: > 125 mg/L
Activity [2]: 1.28 µg/mL
MIC [3]: > 125 mg/L
MIC [4]: > 125 mg/L
MFC [5]: 7.8 mg/L (≈ 18.7 µM)
MIC [5]: 7.8 mg/L (≈ 18.7 µM)
MIC [6]: > 125 mg/L
MFC [7]: 7.8 mg/L (≈ 18.7 µM)
MIC [7]: 7.8 mg/L (≈ 18.7 µM)
MIC [8]: 7.8 mg/L (≈ 18.7 µM)
MFC [9]: 15.6 mg/L (≈ 37.5 µM)
MIC [9]: 7.8 mg/L (≈ 18.7 µM)
Activity [10]: 0.24 µg/mL
MFC [11]: 7.8 mg/L (≈ 18.7 µM)
MIC [11]: 7.8 mg/L (≈ 18.7 µM)
MFC [12]: 15.6 mg/L (≈ 37.5 µM)
MIC [12]: 7.8 mg/L (≈ 18.7 µM)
MFC [13]: 15.6 mg/L (≈ 37.5 µM)
MIC [13]: 7.8 mg/L (≈ 18.7 µM)
MIC [14]: > 125 mg/L
MFC [15]: 7.8 mg/L (≈ 18.7 µM)
MIC [15]: 7.8 mg/L (≈ 18.7 µM)
MIC [16]: > 125 mg/L
MFC [17]: 7.8 mg/L (≈ 18.7 µM)
MIC [17]: 7.8 mg/L (≈ 18.7 µM)
MFC [18]: 7.8 mg/L (≈ 18.7 µM)
MIC [18]: 7.8 mg/L (≈ 18.7 µM)
MFC [19]: 7.8 mg/L (≈ 18.7 µM)
MIC [19]: 7.8 mg/L (≈ 18.7 µM)
Activity [20]: 0.09 µg/mL
MFC [21]: 7.8 mg/L (≈ 18.7 µM)
MIC [21]: 7.8 mg/L (≈ 18.7 µM)
Activity [22]: 0.54 µg/mL
MFC [23]: 7.8 mg/L (≈ 18.7 µM)
MIC [23]: 7.8 mg/L (≈ 18.7 µM)
MIC [24]: > 125 mg/L
MFC [25]: 15.6 mg/L (≈ 37.5 µM)
MIC [25]: 7.8 mg/L (≈ 18.7 µM)

O=C(O)c1cn(C2CC2)c2cc(N3CCNCC3)c(F)cc2c1=O [CIPROFLOXACIN]
MIC [1]: 0.9 mg/L (≈ 2.72 µM)
MIC [3]: 0.9 mg/L (≈ 2.72 µM)
MIC [4]: 0.9 mg/L (≈ 2.72 µM)
IC50 [26]: 0.5 µM
MBC [27]: 1.9 mg/L (≈ 5.73 µM)
MBC [28]: 1.9 mg/L (≈ 5.73 µM)
MIC [6]: 0.9 mg/L (≈ 2.72 µM)
MBC [29]: 0.9 mg/L (≈ 2.72 µM)
MIC [8]: > 125 mg/L
MIC [14]: 0.9 mg/L (≈ 2.72 µM)
MBC [30]: 1.9 mg/L (≈ 5.73 µM)
MIC [16]: 0.9 mg/L (≈ 2.72 µM)
MIC [24]: 0.9 mg/L (≈ 2.72 µM)
IC50 [31]: 0.5 µM

CCCCCCCCC(CCCCCCCCC(=O)OC)SCC(=O)N[C@H](C(=O)OC)c1c[nH]c2ccccc12 (some centres not stated)
MIC [1]: > 125 mg/L
MIC [3]: > 125 mg/L
MIC [4]: > 125 mg/L
MIC [6]: > 125 mg/L
MIC [8]: > 125 mg/L
MIC [14]: > 125 mg/L
MIC [16]: > 125 mg/L
MIC [24]: > 125 mg/L

CCCCCCCCC(CCCCCCCCC(=O)OC)SCC(=O)N[C@@H](Cc1ccccc1)C(=O)OC (some centres not stated)
MIC [1]: > 125 mg/L
MIC [3]: > 125 mg/L
MIC [4]: > 125 mg/L
MIC [6]: > 125 mg/L
MIC [8]: > 125 mg/L
IC50 [32]: 33.6 µM
IC50 [33]: 42.5 µM
MIC [14]: > 125 mg/L
IC50 [34]: 49.1 µM
MIC [16]: > 125 mg/L
MIC [24]: > 125 mg/L
IC50 [35]: 38.6 µM
